Measurements pooled from the literature.
Lines come from different studies, so protocols differ.

For `CC(C)CN1C[C@H]2CC[C@@H]3[C@]4(C)COC(C)(C)O[C@@H]4CC[C@@]3(C)[C@@H]2C[C@@H]1C1=CCOC1=O`, the cell death was -4.1% (MRC5; cell growth or viability, ATP luminescence; 25 µM, 72 h).
`O=C(O)CSc1nnc(Br)n1-c1ccc(C2CC2)c2ccccc12` has an inhibition of 36% (Solute carrier family 22 member 1 (SLC22A1, Homo sapiens, UniProt O15245); transporter uptake, inhibitor; MDCK-II; 3 µM, 5 min).
For `C=CCn1c(=O)c2cnc(Nc3ccc(N4CCN(C)CC4)cc3)nc2n1-c1cccc(C(C)(C)O)n1`, the concentration was 300 nM (human, plasma; oral, 200 mg, 8 h, single dose).
`CC(C)CCN1C[C@H]2CC[C@@H]3[C@]4(C)COC(C)(C)O[C@@H]4CC[C@@]3(C)[C@@H]2C[C@@H]1C1=CCOC1=O` gave a cell death of 11.7% (MRC5; cell growth or viability, ATP luminescence; 25 µM, 72 h).
With `COc1cc(OC)c2c(=O)cc(-c3cccc(Br)c3)oc2c1` the CC50 was 128 µM (HS27; cell growth or viability, MTT; 24 h).
The concentration of `CCCCOC(=O)N1CCN(C(=O)[C@H](CP(=O)(O)O)NC(=O)c2cc(N3CC[C@H](OC)C3)nc(-c3ccccc3)n2)CC1` is reported as 2.1 ng/mL (human, plasma; subcutaneous, 16 mg, 24 h, single dose).
`COc1cc(OC)c2c(=O)cc(-c3ccc(Br)cc3)oc2c1-c1c(OC)cc(OC)c2c(=O)cc(-c3ccc(Br)cc3)oc12` gave a CC50 of > 200 µM (HS27; cell growth or viability, MTT; 24 h).
With `COc1ccc(CN2C[C@H]3CC[C@@H]4[C@](C)(COC(C)=O)[C@H](OC(C)=O)CC[C@@]4(C)[C@@H]3C[C@@H]2C2=CCOC2=O)cc1` the cell death was 56.4% (MRC5; cell growth or viability, ATP luminescence; 25 µM, 72 h).
`COc1cc(C)c(-c2c(C)cc(OC)c3c(=O)cc(-c4ccccc4Br)oc23)c2oc(-c3ccccc3Br)cc(=O)c12` has a CC50 of > 200 µM (HS27; cell growth or viability, MTT; 24 h).
`Oc1c(-n2ccnn2)cnn1-c1cc(N2CCOCC2)ncn1` gave a bioavailability of 61% (female monkey, plasma; oral, 1 mg/kg).
With `COc1cc(OC)c2c(=O)cc(-c3ccc(N(C)C)cc3)oc2c1` the CC50 was > 200 µM (HS27; cell growth or viability, MTT; 24 h).
`COc1ccc(CN2C[C@H]3CC[C@@H]4[C@](C)(CO)[C@H](O)CC[C@@]4(C)[C@@H]3C[C@@H]2C2=CCOC2=O)cc1` gave a cell death of -1.8% (MRC5; cell growth or viability, ATP luminescence; 25 µM, 72 h).
